In ChEMBL document CHEMBL1148092, “Novel Ca(2+)-ATPase inhibitors from the dried root tubers of Polygonum Multiflorum” (J Nat Prod, 1994):
Active and inactive are the calls of the source. The rule behind the calls is not given here.

Tests used:
Assay type in all cases: cell-based
Homo sapiens [1] = organism: Homo sapiens; assay: Inhibition of Mg2+ ATPase activity in human red blood cells at 25 uM by spectrophotometry
How it was run: (§1)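 Mg2+-ATPase was assayed with calmodulin-depleted human erythrocyte membranes (2.5 mg/ml) at 37° for 1 h, without added CaCl2, in 65 mM KCl, 20 mM K-HEPES, 5 mM MgCl2, 0.1 μM calmodulin and 0.1 mM EGTA. Compounds in DMSO (2.5% final) were added before starting with 2 mM ATP (pH 7.4). Liberated phosphate was measured spectrometrically, in duplicate.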

Homo sapiens [2] = organism: Homo sapiens; assay: Inhibition of Mg2+ ATPase activity in human red blood cells at 50 uM by spectrophotometry; how it was run: as §1
Homo sapiens [3] = organism: Homo sapiens; assay: Inhibition of Mg2+ ATPase activity in human red blood cells at 100 uM by spectrophotometry; how it was run: as §1
Homo sapiens [4] = organism: Homo sapiens; assay: Inhibition of Mg2+ ATPase activity in human red blood cells at 200 uM by spectrophotometry; how it was run: as §1
Homo sapiens [5] = organism: Homo sapiens; assay: Inhibition of Mg2+ ATPase activity in human red blood cells at 400 uM by spectrophotometry; how it was run: as §1
Homo sapiens [6] = organism: Homo sapiens; assay: Inhibition of Mg2+ ATPase activity in human red blood cells at 800 uM by spectrophotometry; how it was run: as §1
Homo sapiens [7] = organism: Homo sapiens; assay: Inhibition of Ca2+ ATPase activity in human red blood cells at 25 uM by spectrophotometry
How it was run: (§2)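 Calmodulin-depleted membranes from human packed erythrocytes (2.5 mg/ml) were incubated for 1 h at 37° in 65 mM KCl, 20 mM K-HEPES, 5 mM MgCl2, 50 μM CaCl2 (50.4 μM free Ca2+), 0.1 μM calmodulin and 0.1 mM EGTA. Test agents in DMSO (2.5% final) were added before 2 mM ATP (pH 7.4). Released phosphate was read spectrometrically, Mg2+-ATPase activity was subtracted, and assays were run in duplicate.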

Homo sapiens [8] = organism: Homo sapiens; assay: Inhibition of Ca2+ ATPase activity in human red blood cells at 50 uM by spectrophotometry; how it was run: as §2
Homo sapiens [9] = organism: Homo sapiens; assay: Inhibition of Ca2+ ATPase activity in human red blood cells at 100 uM by spectrophotometry; how it was run: as §2
Homo sapiens [10] = organism: Homo sapiens; assay: Inhibition of Ca2+ ATPase activity in human red blood cells at 200 uM by spectrophotometry; how it was run: as §2
Homo sapiens [11] = organism: Homo sapiens; assay: Inhibition of Ca2+ ATPase activity in human red blood cells at 400 uM by spectrophotometry; how it was run: as §2
Homo sapiens [12] = organism: Homo sapiens; assay: Inhibition of Ca2+ ATPase activity in human red blood cells at 800 uM by spectrophotometry; how it was run: as §2
[13] = Inhibition of Ca2+ ATPase activity in human red blood cells by spectrophotometry; how it was run: as §2
Homo sapiens [14] = organism: Homo sapiens; assay: Inhibition of Mg2+ ATPase activity in human red blood cells at 1600 uM by spectrophotometry; how it was run: as §1
Homo sapiens [15] = organism: Homo sapiens; assay: Inhibition of Ca2+ ATPase activity in human red blood cells at 1600 uM by spectrophotometry; how it was run: as §2

Row | SMILES | inhibition (Homo sapiens [1]) [%] | inhibition (Homo sapiens [2]) [%] | inhibition (Homo sapiens [3]) [%] | inhibition (Homo sapiens [4]) [%] | inhibition (Homo sapiens [6]) [%] | inhibition (Homo sapiens [7]) [%] | inhibition (Homo sapiens [8]) [%] | inhibition (Homo sapiens [9]) [%] | inhibition (Homo sapiens [10]) [%] | inhibition (Homo sapiens [11]) [%] | inhibition (Homo sapiens [12]) [%] | IC50 [13] [µM] | Activity (Homo sapiens [15]) | also measured
1 | CCC/C=C1/OC(=O)C2=C1CC[C@H](O)[C@@H]2O (relative stereo) | 0 | 17 | 36 | 52 | 85 | 0 | 0 | 27 | 62 | 79 | 90 | 160 | – | inhibition (Homo sapiens [5]): 67%
2 | CCC/C=C1/OC(=O)C2=C1CC[C@H](O)[C@H]2O (relative stereo) | 21 | 13 | 32 | 32 | 71 | 0 | 3 | 8 | 36 | 72 | 87 | 260 | – | inhibition (Homo sapiens [14]): 82%; inhibition (Homo sapiens [15]): 94%
3 | Cc1cc(O)c2c(c1)C(=O)c1cccc(O)c1C2=O | – | – | – | – | – | – | – | – | – | – | – | – | inactive | –
4 | O=C(O)c1cc(O)c2c(c1)C(=O)c1cccc(O)c1C2=O | – | – | – | – | – | – | – | – | – | – | – | – | inactive | –
5 | Cc1cc(O)c2c(c1)C(=O)c1cc(O)cc(O)c1C2=O | – | – | – | – | – | – | – | – | – | – | – | – | inactive | –
6 | OC[C@H]1O[C@@H](Oc2c(O)cc(O)cc2/C=C/c2ccc(O)cc2)[C@H](O)[C@@H](O)[C@@H]1O | 14 | 25 | 28 | 41 | 62 | 8 | 8 | 15 | 44 | 70 | 95 | 240 | – | inhibition (Homo sapiens [5]): 56%; inhibition (Homo sapiens [14]): 75%; inhibition (Homo sapiens [15]): 98%
7 | OC[C@H]1O[C@@H](Oc2cc(O)cc(O)c2/C=C/c2ccc(O)cc2)[C@H](O)[C@@H](O)[C@@H]1O | – | – | – | – | – | – | – | – | – | – | – | – | – | Activity (Homo sapiens [1]): inactive; Activity (Homo sapiens [2]): inactive; Activity (Homo sapiens [3]): inactive; Activity (Homo sapiens [4]): inactive; Activity (Homo sapiens [7]): inactive; Activity (Homo sapiens [8]): inactive; Activity (Homo sapiens [9]): inactive; Activity (Homo sapiens [10]): inactive
8 | COc1ccc(/C=C/c2cc(O)cc(O[C@@H]3O[C@H](CO)[C@@H](O)[C@H](O)[C@H]3O)c2)cc1O | – | – | – | – | – | – | – | – | – | – | – | – | inactive | –
